Measurements as given in ChEMBL document CHEMBL5634095, “Design, synthesis and evaluation of novel pyrimidinylaminothiophene derivatives as FGFR1 inhibitors against human glioblastoma multiforme” (Eur J Med Chem, 2023).
pIC50: −log10 of the molar value. Each block holds one molecule with its values, some of them ahead of it. Activity calls are given as the source filed them. The calls are words filed in the database; no cut-off is given here.

What was measured:
U-87 MG [1] = assay: Antiproliferative activity against human U-87 MG cells incubated for 48 hrs by MTT assay
NIH3T3 = assay: Cytotoxicity against mouse NIH/3T3 cells incubated for 48 hrs by MTT assay; assay type: toxicity, cell-based; details: nih3t3, 48 h
[2] = Terminal half-life in rat at 52.5 mg/kg, po measured upto 48 hrs by LC analysis; assay type: ADME, organism-based; details: in vivo, read-out: beta t1/2 (converted)
Summary of the method: (§1)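 Rats (n=5) dosed orally once with 52.5 mg/kg, dispersed in sodium carboxymethyl cellulose. Plasma separated at 1200×g, deproteinated with acetonitrile, then analysed by UHPLC on a C18 column with a methanol/formic acid eluent.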

U-87 MG [3] = assay: Inhibition of colony formation in human U-87MG cells
U-87 MG [4] = assay: Induction of cell cycle arrest in human U-87 MG cells assessed as decrease in G0 phase cell population at 1 uM incubated for 48 hrs by PI staining based flow cytometry analysis (reference value: 71.6 %); assay type: functional, U-87MG ATCC; set-up: scale not given: the % may be the effect or the level left
HUVEC [5] = assay: Anti-angiogenesis activity in HUVEC assessed as reduction in tube formation at 0.1 uM incubated for 24 hrs by matrigel based light microscopic analysis; assay type: functional, Homo sapiens; set-up: scale not given: the % may be the effect or the level left
U-87 MG [6] = assay: Induction of cell cycle arrest in human U-87 MG cells assessed as increase in G2/M phase cell population at 0.3 uM incubated for 48 hrs by PI staining based flow cytometry analysis (reference value: 14.5 %); assay type: functional, U-87MG ATCC
U-87 MG [7] = assay: Anti-invasive activity against human U-87 MG cells assessed as reduction in number of cells at upper well at 0.3 uM incubated for 24 hrs by crystal violet staining based inverted microscope analysis; assay type: functional, U-87MG ATCC
Summary of the method: (§2)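 Transwell top chambers coated with Matrigel (1:9 in serum-free DMEM). U-87 MG cells pretreated 20 min with 0.1% DMSO or compound, seeded at 1×10^4 cells/well, with complete medium below. After 24 h, non-invading cells removed and the rest fixed in paraformaldehyde, stained with 0.1% crystal violet, imaged at ×100 in six random fields and counted.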

U-87 MG [8] = assay: Antitumor activity against human U-87 MG cells implanted in nude mouse assessed as reduction in CD31 expression at 75 mg/kg/day, po administered 5 times a week for 4 weeks by IHC analysis; assay type: functional, U-87MG ATCC; set-up: scale not given: the % may be the effect or the level left
U-87 MG [9] = assay: Induction of cell cycle arrest in human U-87 MG cells assessed as increase in G2/M phase cell population at 1 uM incubated for 48 hrs by PI staining based flow cytometry analysis (reference value: 14.5 %); assay type: functional, U-87MG ATCC
[10] = Tmax in rat at 52.5 mg/kg, po measured upto 48 hrs by LC analysis; assay type: ADME, organism-based; details: in vivo; summary of the method: as §1
[11] = AUC in rat at 52.5 mg/kg, po measured upto 48 hrs by LC analysis; assay type: ADME, organism-based; details: in vivo; summary of the method: as §1
U-87 MG [12] = assay: Antitumor activity against human U-87 MG cells implanted in nude mouse assessed as reduction in CD31 expression at 50 mg/kg/day, po administered 5 times a week for 4 weeks by IHC analysis; assay type: functional, U-87MG ATCC; set-up: scale not given: the % may be the effect or the level left
U-87 MG [13] = assay: Antitumor activity against human U-87 MG cells implanted in nude mouse assessed as reduction in Ki67 expression at 75 mg/kg/day, po administered 5 times a week for 4 weeks by IHC analysis; assay type: functional, U-87MG ATCC; set-up: scale not given: the % may be the effect or the level left
HUVEC [14] = assay: Anti-angiogenesis activity in HUVEC assessed as reduction in tube formation at 2 uM incubated for 24 hrs by matrigel based light microscopic analysis; assay type: functional, Homo sapiens; set-up: scale not given: the % may be the effect or the level left
U-87 MG [15] = assay: Induction of cell cycle arrest in human U-87 MG cells assessed as decrease in G0 phase cell population at 0.3 uM incubated for 48 hrs by PI staining based flow cytometry analysis (reference value: 71.6 %); assay type: functional, U-87MG ATCC; set-up: scale not given: the % may be the effect or the level left
HUVEC [16] = assay: Anti-angiogenesis activity in HUVEC assessed as reduction in tube formation at 0.5 uM incubated for 24 hrs by matrigel based light microscopic analysis; assay type: functional, Homo sapiens; set-up: scale not given: the % may be the effect or the level left
U-87 MG [17] = assay: Antitumor activity against human U-87 MG cells implanted in nude mouse assessed as reduction in Ki67 expression at 50 mg/kg/day, po administered 5 times a week for 4 weeks by IHC analysis; assay type: functional, U-87MG ATCC; set-up: scale not given: the % may be the effect or the level left
U-87 MG [18] = assay: Anti-invasive activity against human U-87 MG cells assessed as reduction in number of cells at upper well at 3 uM incubated for 24 hrs by crystal violet staining based inverted microscope analysis; assay type: functional, U-87MG ATCC; summary of the method: as §2
U-87 MG [19] = assay: Induction of cell cycle arrest in human U-87 MG cells assessed as increase in G2/M phase cell population at 3 uM incubated for 48 hrs by PI staining based flow cytometry analysis (reference value: 14.5 %); assay type: functional, U-87MG ATCC
[20] = Cmax in rat at 52.5 mg/kg, po measured upto 48 hrs by LC analysis; assay type: ADME, organism-based; details: in vivo; summary of the method: as §1
U-87 MG [21] = assay: Induction of cell cycle arrest in human U-87 MG cells assessed as decrease in G0 phase cell population at 3 uM incubated for 48 hrs by PI staining based flow cytometry analysis (reference value: 71.6 %); assay type: functional, U-87MG ATCC; set-up: scale not given: the % may be the effect or the level left
Mus musculus = organism: Mus musculus; details: dose 50-75 mg/kg/day, route po, time 4.0 weeks

SMILES: CNC(=O)c1ccsc1Nc1nc(Nc2ccc(N3CCC(N4CCCCC4)CC3)cc2)ncc1C(F)(F)F
pIC50 (U-87 MG [1]): 5.56

SMILES: CNC(=O)c1cc(-c2ccccc2)sc1Nc1nc(Nc2ccc(N3CCOCC3)cc2)ncc1C(F)(F)F
pIC50 (U-87 MG [1]): 4.63

SMILES: CNC(=O)c1ccsc1Nc1nc(Nc2ccc(N3CCOCC3)cc2)ncc1C(F)(F)F
pIC50 (U-87 MG [1]): < 4.30

SMILES: CNC(=O)c1ccsc1Nc1nc(Nc2ccc(N3CCC(N4CCOCC4)CC3)cc2)ncc1Cl
pIC50 (U-87 MG [1]): 5.37

SMILES: CNC(=O)c1cc(C(C)(C)C)sc1Nc1nc(Nc2ccc(N3CCOCC3)cc2)ncc1C(F)(F)F
pIC50 (U-87 MG [1]): < 4.30

SMILES: CNC(=O)c1ccsc1Nc1nc(Nc2ccc(N3CCC(N4CCOCC4)CC3)cc2)ncc1C(F)(F)F
Activity (NIH3T3): Non-Toxic | half-life [2]: 14.3 h | pIC50 (U-87 MG [3]): 6.92 | Activity (U-87 MG [4]): 16.6% | Activity (HUVEC [5]): 10.4% | pIC50 (U-87 MG [1]): 5.62 | Activity (U-87 MG [6]): 56.8% | Activity (U-87 MG [7]): 71 | Activity (U-87 MG [8]): 37.5% | Activity (U-87 MG [9]): 79.4% | Tmax [10]: 4.4 h | AUC at 48 h [11]: 71500 ng·h/mL | Activity (U-87 MG [12]): 78.9% | Activity (U-87 MG [13]): 62% | Activity (HUVEC [14]): 81% | Activity (U-87 MG [15]): 34.4% | Activity (HUVEC [16]): 59.7% | Activity (U-87 MG [17]): 38.4% | Activity (U-87 MG [18]): 24 | Activity (U-87 MG [19]): 86.8% | Cmax [20]: 3900 ng/mL | Activity (U-87 MG [21]): 9.36% | inhibition (Mus musculus): Active

SMILES: CNC(=O)c1ccsc1Nc1nc(Nc2ccc(OCCN3CCOCC3)cc2)ncc1C(F)(F)F
pIC50 (U-87 MG [1]): 4.92

SMILES: CNC(=O)c1ccsc1Nc1nc(Nc2ccc(N3CCC(N4CCOCC4)CC3)cc2)ncc1Br
pIC50 (U-87 MG [1]): 4.52

Further molecules by rising pIC50 (U-87 MG [1]), results first:

pIC50 (U-87 MG [1]): 4.59
SMILES: COc1cc(CCc2cc(NC(=O)c3ccc(N4C[C@@H](C)N[C@@H](C)C4)cc3)n[nH]2)cc(OC)c1 [FEXAGRATINIB]

pIC50 (U-87 MG [1]): 4.72
SMILES: CNC(=O)c1ccsc1Nc1nc(Nc2cccc(N3CCOCC3)c2)ncc1C(F)(F)F

pIC50 (U-87 MG [1]): 4.72
SMILES: CNC(=O)c1ccsc1Nc1nc(Nc2ccc(CS(=O)(=O)N3CCOCC3)cc2)ncc1C(F)(F)F

pIC50 (U-87 MG [1]): 4.91
SMILES: CNC(=O)c1ccsc1Nc1nc(Nc2ccc(CCN3CCS(=O)(=O)CC3)cc2)ncc1C(F)(F)F

pIC50 (U-87 MG [1]): 4.94
SMILES: CNC(=O)c1ccsc1Nc1nc(Nc2ccc(N3CCC(N4CCOCC4)CC3)cc2)ncc1C

pIC50 (U-87 MG [1]): 5.43
SMILES: CNC(=O)c1ccsc1Nc1nc(Nc2ccc(N3CCN(CCO)CC3)cc2)ncc1C(F)(F)F
